Results taken from ChEMBL document CHEMBL2440047, “Design, synthesis, and structure-activity relationships of azolylmethylpyrroloquinolines as nonsteroidal aromatase inhibitors” (J Med Chem, 2013).

Key:
Aromatase [1] = target: T1, Aromatase (Homo sapiens, UniProt P11511); assay: Inhibition of CYP19 in human H295R cells using [1beta-3H(N)]-androst-4-ene-3,17-dione at 10 uM after 24 hrs by tritiated water release assay; format: cell-based
T1 sequence (P11511 whole entry): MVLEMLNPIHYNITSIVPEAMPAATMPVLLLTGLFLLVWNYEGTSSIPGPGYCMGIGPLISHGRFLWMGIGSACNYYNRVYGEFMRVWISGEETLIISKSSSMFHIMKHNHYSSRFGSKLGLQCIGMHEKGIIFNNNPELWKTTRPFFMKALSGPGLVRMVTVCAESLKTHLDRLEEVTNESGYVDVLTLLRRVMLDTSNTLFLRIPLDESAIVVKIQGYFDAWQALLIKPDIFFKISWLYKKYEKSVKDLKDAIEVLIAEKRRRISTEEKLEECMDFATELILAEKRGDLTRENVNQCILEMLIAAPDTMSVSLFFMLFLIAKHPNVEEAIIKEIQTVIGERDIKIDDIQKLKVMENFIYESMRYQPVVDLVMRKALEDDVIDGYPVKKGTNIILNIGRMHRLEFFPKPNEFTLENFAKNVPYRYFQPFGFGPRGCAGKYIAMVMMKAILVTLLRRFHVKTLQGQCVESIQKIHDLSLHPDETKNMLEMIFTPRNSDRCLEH
In short: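 Cells were then incubated 2 h with 0.5 µM [1β-3H(N)]-androst-4-ene-3,17-dione. Read-out is tritiated water release, expressed as % of untreated cells. Means ± SEM of two independent experiments, each in triplicate.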

Aromatase [2] = target: T1, Aromatase; assay: Inhibition of aromatase (unknown origin) using 7-methoxy-4-trifluoromethylcoumarin as substrate after 30 mins by fluorimetric analysis
In short: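 Recombinant CYP19 from a high-throughput screening kit, with 7-methoxy-4-trifluoromethylcoumarin as substrate. Enzyme/substrate mix was then added for 30 min at 37 °C before stop reagent. Fluorescence read at λex 410 / λem 530 nm. IC50 given as mean ± SEM of three independent experiments run in duplicate.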

HeLa = assay: Growth inhibition of non-estrogen-sensitive human HeLa cells after 72 hrs by MTT assay; format: functional
In short: (§1)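 Cells were seeded at 8x10^3 per well and left 18 h at 37 °C, 5% CO2, then exposed 72 h to compound at several concentrations from 10 mM DMSO stocks (final DMSO ≤0.25%). Jurkat, RS4;11 and SEM were grown in RPMI-1640; H295R in DMEM-F12 with 2% FBS plus insulin-transferrin-selenium. Viability read by MTT.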

OVCAR-3 = assay: Growth inhibition of estrogen-sensitive human OVCAR3 cells after 72 hrs by MTT assay; format: functional; conditions: OVCAR-3, 72 h; in short: as §1
HT-29 = assay: Growth inhibition of non-estrogen-sensitive human HT-29 cells after 72 hrs by MTT assay; format: functional; conditions: HT-29, 72 h; in short: as §1
[3] = target: T2, Cytochrome P450 11B1, mitochondrial (Homo sapiens, UniProt P15538); assay: Inhibition of human CYP11B1 using [1,2-3H]-11-deoxycorticosterone as substrate
T2 sequence (P15538 whole entry): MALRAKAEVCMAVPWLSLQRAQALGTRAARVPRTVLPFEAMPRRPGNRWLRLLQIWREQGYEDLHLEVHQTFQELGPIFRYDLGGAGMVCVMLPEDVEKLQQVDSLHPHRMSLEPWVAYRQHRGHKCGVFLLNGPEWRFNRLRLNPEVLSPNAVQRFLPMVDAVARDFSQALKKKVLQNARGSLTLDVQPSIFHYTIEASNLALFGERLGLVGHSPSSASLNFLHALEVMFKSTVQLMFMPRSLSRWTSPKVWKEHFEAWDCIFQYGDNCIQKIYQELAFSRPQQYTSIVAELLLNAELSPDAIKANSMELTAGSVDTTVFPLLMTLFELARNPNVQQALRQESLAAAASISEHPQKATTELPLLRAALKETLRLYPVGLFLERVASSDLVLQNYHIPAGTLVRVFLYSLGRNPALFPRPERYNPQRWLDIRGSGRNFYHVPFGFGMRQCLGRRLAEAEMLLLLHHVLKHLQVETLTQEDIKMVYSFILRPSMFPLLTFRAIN
In short: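 Hamster fibroblast V79MZh cells expressing human CYP11B1 were incubated with [1,2-3H]-11-deoxycorticosterone substrate and inhibitor at several concentrations. IC50 given as mean ± SEM of three independent experiments run in duplicate.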

[4] = Growth inhibition of non-estrogen-sensitive human RS4:11 cells after 72 hrs by MTT assay; format: functional; conditions: RS4-11, 72 h; in short: as §1
[5] = target: T3, Steroid 17-alpha-hydroxylase/17,20 lyase (Homo sapiens, UniProt P05093); assay: Inhibition of human CYP17 expressed in Escherichia coli using progesterone as substrate NADPH as cofactor
T3 sequence (P05093 whole entry): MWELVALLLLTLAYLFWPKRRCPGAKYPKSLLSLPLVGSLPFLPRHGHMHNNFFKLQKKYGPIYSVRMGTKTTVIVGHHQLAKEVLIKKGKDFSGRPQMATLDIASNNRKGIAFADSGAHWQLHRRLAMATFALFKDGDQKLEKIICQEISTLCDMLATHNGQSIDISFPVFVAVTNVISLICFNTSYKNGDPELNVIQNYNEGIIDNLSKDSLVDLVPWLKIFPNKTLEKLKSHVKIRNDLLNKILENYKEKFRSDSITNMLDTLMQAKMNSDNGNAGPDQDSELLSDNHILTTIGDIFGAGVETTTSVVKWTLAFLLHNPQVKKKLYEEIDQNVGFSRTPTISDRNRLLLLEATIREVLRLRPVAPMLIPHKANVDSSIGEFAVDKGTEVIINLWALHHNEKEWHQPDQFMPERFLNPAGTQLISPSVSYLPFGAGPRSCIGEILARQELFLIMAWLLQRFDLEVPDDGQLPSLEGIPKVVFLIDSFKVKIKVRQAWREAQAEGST
In short: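 Cell-free assay using the 50000g sediment of E. coli coexpressing human CYP17 and cytochrome P450 reductase, with progesterone substrate and NADPH cofactor. IC50 given as mean ± SEM of three independent experiments run in duplicate.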

Aromatase [6] = target: T1, Aromatase; assay: Inhibition of aromatase (unknown origin) using 7-methoxy-4-trifluoromethylcoumarin as substrate at 10 uM after 30 mins by fluorimetric analysis; conditions: 0.5 h
IGROV-1 = assay: Growth inhibition of estrogen-sensitive human IGROV1 cells after 72 hrs by MTT assay; format: functional; conditions: IGROV-1, 72 h; in short: as §1
[7] = Growth inhibition of non-estrogen-sensitive human SEM cells after 72 hrs by MTT assay; format: functional; in short: as §1
MCF7 = assay: Growth inhibition of estrogen-sensitive human MCF7 cells after 72 hrs by MTT assay; format: functional; conditions: MCF7, 72 h; in short: as §1
Jurkat = assay: Growth inhibition of non-estrogen-sensitive human Jurkat cells after 72 hrs by MTT assay; format: functional; in short: as §1
NCI-H295R = assay: Growth inhibition of estrogen-sensitive human NCI-H295R cells after 72 hrs by MTT assay; format: functional; in short: as §1
Aromatase [8] = target: T1, Aromatase; assay: Inhibition of aromatase in human H295R cells using [1beta-3H(N)]-androst-4-ene-3,17-dione as substrate at 10 uM after 24 hrs by tritiated water release assay
Aromatase [9] = target: T1, Aromatase; assay: Activation of aromatase in human H295R cells using [1beta-3H(N)]-androst-4-ene-3,17-dione as substrate at 0.1 uM after 24 hrs by tritiated water release assay

Row | SMILES | inhibition (INH) (Aromatase [1]) | IC50 (Aromatase [2]) | GI50 (HT-29) | GI50 [7] | further results
1 | CCOC(=O)c1cc(-c2ccccc2)nc2ccc3c(ccn3CC)c12 | Not Active | > 10 µM | – | – | –
2 | CCOC(=O)c1cc(-c2ccccc2)nc2c1ccc1c2ccn1CC | Not Active | > 10 µM | 4.3 µM | 13 µM | GI50 (MCF7): 18.5 µM
3 | CCOC(=O)c1cc(-c2ccccc2)nc2c1ccc1[nH]ccc12 | Active | > 10 µM | 17.2 µM | – | –
4 | Cc1cc(C(=O)O)c2ccc3[nH]ccc3c2n1 | Not Active | > 10 µM | – | – | Activity (Aromatase [9]): Active
5 | CCn1ccc2c3nc(-c4ccccc4)cc(CO)c3ccc21 | Not Active | > 10 µM | – | – | –
6 | CCn1ccc2c3c(CO)cc(-c4ccccc4)nc3ccc21 | – | > 10 µM | – | 13.4 µM | inhibition at 10 µM (Aromatase [8]): 90%

Now those with a lower IC50 (Aromatase [2]), led by results:

Row | inhibition (INH) (Aromatase [1]) | IC50 (Aromatase [2]) | GI50 (HT-29) | SMILES | GI50 [7] | further results
7 | Not Active | 0.454 µM | > 100 µM | COc1ccc(-c2cc(Cn3ccnc3)c3ccc4[nH]ccc4c3n2)cc1 | 25.5 µM | GI50 (HeLa): 67.9 µM; GI50 (OVCAR-3): > 100 µM; IC50 [3]: 0.96 µM; GI50 [4]: 23.3 µM; IC50 [5]: 0.55 µM; inhibition (INH) (Aromatase [6]): Not Active; GI50 (IGROV-1): > 100 µM; GI50 (MCF7): > 100 µM; GI50 (Jurkat): 73.8 µM; GI50 (NCI-H295R): 46.2 µM
8 | – | 2.11 µM | – | OCc1cc(-c2ccccc2)nc2c1ccc1[nH]ccc12 | – | inhibition at 10 µM (Aromatase [8]): 40%
9 | Not Active | 1.47 µM | – | CCn1ccc2c3c(C(=O)O)cc(-c4ccccc4)nc3ccc21 | – | –
